Experimental data collected from several papers.
Lines come from different studies, so protocols differ.
Target: Vascular endothelial growth factor receptor 1 (FLT1, Homo sapiens, UniProt P17948)

Compound | assay | conditions | measurement | result
CNCc1ccc(-c2cc(-c3nc(-c4ccc(S(=O)(=O)C(C)C)cc4)cnc3N)on2)cc1 | enzyme activity, inhibitor | 2 µM | inhibition | 83%
CC(C)CC(=O)N1CCc2nc(-c3ccc(Br)cc3)nc(N(C)Cc3ccccc3)c2C1 | cell-free assay, competition with immobilised ligand | 0.1 µM | remaining binding | 100%
Cc1ccc(C(=O)Nc2ccc(CN3CCN(C)CC3)c(C(F)(F)F)c2)cc1C#Cc1cnc2cccnn12 | cell-free assay | 23.5 nM | remaining signal | 33%
CN(c1ncccc1CNc1nc(Nc2ccc3c(c2)CC(=O)N3)ncc1C(F)(F)F)S(C)(=O)=O | enzyme activity, inhibitor | 1 µM | inhibition | 80%
CC/C(=N\NC(=O)NCc1cccc(O)c1)c1ccc(O)c(C)c1O | enzyme activity, inhibitor | 0.1 µM | inhibition | 2.5%
COc1cc2nccc(Oc3ccc(NC(=O)c4c5n(n(-c6ccc(F)cc6)c4=O)CCCC5)cc3)c2cc1OC | enzyme activity, inhibitor | 0.1 µM | inhibition | 23%
COc1cc(Nc2cnc(C#N)c(O[C@H](C)CN(C)C)n2)ncc1-c1cnn(C)c1 | enzyme activity, inhibitor, radiometric | 1 µM | remaining activity | 90%
Cc1ccc(Nc2nccc(N(C)c3ccc4c(C)n(C)nc4c3)n2)cc1S(N)(=O)=O | enzyme activity, inhibitor | 0.3 µM | inhibition | 100%
Cc1sc(C(=O)NC2COC2)cc1-n1cc(NC(=O)Nc2c(F)cccc2Cl)cn1 | enzyme activity, inhibitor | 10 µM | remaining activity | 84.1%
Cc1ccc(NC(=O)c2ccc(CN3CCN(C)CC3)cc2)cc1Nc1nc(-c2cccnc2)cs1 | cell-free assay | 0.5 µM | remaining signal | 96.4%
Cc1ccc(C(=O)NCc2ccsc2)cc1C#Cc1cn(C(C)C)c2ncnc(N)c12 | enzyme activity, inhibitor | 1 µM | activity vs control | -1%
CO[C@@H](C)c1c(Nc2ccc([C@@H](N(C)C(=O)C3CCS(=O)(=O)CC3)C(F)(F)F)cc2)cnc2cc(Cl)nn12 | cell-free assay, competition with immobilised ligand | 1 µM | remaining binding | 85%
CC(C)(C)c1nc(-c2cccc(NS(=O)(=O)c3c(F)cccc3F)c2F)c(-c2ccnc(N)n2)s1 | enzyme activity, inhibitor, radiometric | 1 µM | remaining activity | 84%
CCCOc1ccc([C@@H]2[C@@H](C(=O)O)[C@H](c3ccc4c(c3)OCO4)CN2CC(=O)Nc2c(CC)cccc2CC)cc1 | cell-free assay, competition with immobilised ligand | 1 µM | remaining binding | 94%
CC1CCCN1c1nccc(-c2cnn3ncccc23)n1 (stereo not drawn) | binding | 1 µM | remaining binding | 100%
Nc1ncnc2occ(-c3ccc(NC(=O)Nc4cc(C(F)(F)F)ccc4F)cc3)c12 | cell-free assay | 20 µM | remaining signal | 0.55%
CCCOc1ccc(OC)c(F)c1C(=O)c1ccc(C(=O)N[C@@H]2CNC[C@H]2NC(=O)c2ccc3[nH]ncc3c2)cc1 | enzyme activity, inhibitor | 10 µM | remaining activity | 35%
C[C@H](c1ccc(F)cc1)N(Cc1cccc(C(=O)O)c1)C(=O)c1cnc2ccccc2c1 | cell-free assay, competition with immobilised ligand | 1 µM | remaining binding | 100%
N#CCCc1ccc2c(c1)-c1[nH]c3ccc([N+](=O)[O-])cc3c1CC(=O)N2 | cell-free assay | 0.5 µM | remaining signal | 99.7%
CCN(CC)CCNC(=O)c1c(C)[nH]c(/C=C2\C(=O)Nc3ccc(F)cc32)c1C | enzyme activity, inhibitor | 0.3 µM | inhibition | 99%
CC(C)(O)[C@H]1CC[C@H](Nc2ccc3ncc(-c4cccc(C(F)(F)F)c4)n3n2)CC1 | enzyme activity, inhibitor | 1 µM | remaining activity | 92.5%
O=C(Nc1cnn(-c2csc(C(=O)NC3COC3)c2)c1)Nc1c(F)cccc1Cl | enzyme activity, inhibitor | 5 µM | remaining activity | 86.1%
COCCOc1nc(-c2ccc(Cl)nc2)nc2c1CN(C(=O)c1ncn3ccccc13)CC2 | cell-free assay, competition with immobilised ligand | 0.1 µM | remaining binding | 87%
Nc1nc(NC2CCCCC2)sc1C(=O)c1ccccc1 | enzyme activity, inhibitor | 10 µM | remaining activity | 57%
Cc1nccc(COC(=O)N2C[C@@H]3[C@@H](CNC(=O)c4ccc5[nH]nnc5c4)[C@@H]3C2)n1 | cell-free assay, competition with immobilised ligand | 1 µM | remaining binding | 100%
Cc1ccc(NC(=O)c2ccc(C)c(C(F)(F)F)c2)cc1C#Cc1nn(C2CCC(O)CC2)c2ncnc(N)c12 (stereo not drawn) | cell-free assay | 10 µM | remaining signal | 3%
C[C@@H](c1cccc(C#N)c1)n1cc(Cl)cc(C(N)=O)c1=N | cell-free assay, competition with immobilised ligand | 1 µM | remaining binding | 100%
CNC(=O)c1cc2c(Oc3ccc(NC(=O)C4(C(=O)Nc5ccc(F)cc5)CC4)cc3)ccnc2cc1OC | enzyme activity, inhibitor, radiometric | 1 µM | inhibition | 106%
COc1cc2ncnc(Nc3ccc(Oc4ccccc4)c(C)c3C)c2cc1OC | enzyme activity, inhibitor | 1 µM | inhibition | 0%
Cc1cc(-n2nc(Cc3cc(F)cc(C(F)(F)F)c3)nc2C)ccc1C(N)=O | cell-free assay, competition with immobilised ligand | 1 µM | remaining binding | 100%
